Source: ChEMBL document CHEMBL4261600 (Eur J Med Chem, 2018)
The source made the active and inactive calls.

Columns and labels:
Homo sapiens = species: Homo sapiens; experiment: Induction of apoptosis in human MEC1 cells assessed as decrease in XIAP level up to 3 uM after 2 hrs by immunoblotting analysis; type: functional, cell-based
[1] = Tmax in beagle dog at 2 mg/kg, iv by LC-MS/MS analysis; type: ADME, organism-based, Canis lupus familiaris; conditions: in vivo
[2] = tested on: Tyrosine-protein kinase ABL1 (Homo sapiens), P00519 [F317I]; experiment: Binding affinity to human phosphorylated ABL1 F317I mutant (S229 to K512 residues) expressed in mammalian expression system assessed as remaining unbound target protein level at 1000 nM by Kinomescan method relative to control
In short: (§1)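 Single-point competition binding screen across a panel of 468 kinases and mutants, with the inhibitor at 1 μM. Binding is read out as percent of a DMSO control, and targets below 1 percent control were classed as strong binders.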

[3] = tested on: Tyrosine-protein kinase ABL1 (Homo sapiens), P00519 [F317L]; experiment: Binding affinity to human phosphorylated ABL1 F317L mutant (S229 to K512 residues) expressed in mammalian expression system assessed as remaining unbound target protein level at 1000 nM by Kinomescan method relative to control; in short: as §1
[4] = tested on: Tyrosine-protein kinase ABL1 (Homo sapiens), P00519 [H396P]; experiment: Binding affinity to human non-phosphorylated ABL1 H396P mutant (S229 to K512 residues) expressed in mammalian expression system assessed as remaining unbound target protein level at 1000 nM by Kinomescan method relative to control
In short: (§2)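 KINOMEscan competition-binding profiling across the panel of 468 kinases and mutants, with inhibitor tested at 1 μM. Binding is expressed as percent of control, with DMSO as the reference control.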

[5] = molecular target: Calcium/calmodulin-dependent protein kinase type 1B (Homo sapiens) (UniProt Q6P2M8); experiment: Binding affinity to wild-type human partial length CAMK1B (W9 to A311 residues) expressed in mammalian expression system assessed as remaining unbound target protein level at 1000 nM by Kinomescan method relative to control
In short: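 Profiled in a KINOMEscan binding panel with the inhibitor at a single concentration of 1 μM. Binding to each kinase was read out as percent of control, relative to a DMSO control. Strong binders were defined as those with a percent control value below 1.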

[6] = molecular target: Cyclin-dependent kinase 11B (Homo sapiens, UniProt P21127); experiment: Binding affinity to wild-type human partial length CDK11 (M1 to N360 residues) expressed in bacterial expression system assessed as […] at 1000 nM after 1 hr by Kinomescan method relative to control
[7] = molecular target: Macrophage colony-stimulating factor 1 receptor (Homo sapiens) (UniProt P07333); experiment: Binding affinity to wild-type human partial length CSF1R (I564 to S939 residues) expressed in bacterial expression system assessed as remaining unbound target protein level at 1000 nM by Kinomescan method relative to control
[8] = molecular target: Ephrin type-B receptor 3 (Homo sapiens) (UniProt P54753); experiment: Binding affinity to wild-type human partial length EPHB3 (Q599 to T928 residues) expressed in bacterial expression system assessed as remaining unbound target protein level at 1000 nM by Kinomescan method relative to control
[9] = tested on: Receptor-type tyrosine-protein kinase FLT3 (Homo sapiens), P36888 [D835Y]; experiment: Binding affinity to human partial length FLT3 D835Y mutant (Q580 to Y969 residues) expressed in bacterial expression system assessed as remaining unbound target protein level at 1000 nM by Kinomescan method relative to control; in short: as §2
[10] = molecular target: Tyrosine-protein kinase HCK (Homo sapiens) (UniProt P08631); experiment: Binding affinity to wild-type human full length HCK (M22 to P526 residues) expressed in bacterial expression system assessed as remaining unbound target protein level at 1000 nM by Kinomescan method relative to control; in short: as §1
[11] = molecular target: Hormonally up-regulated neu tumor-associated kinase (Homo sapiens) (UniProt P57058); experiment: Binding affinity to wild-type human partial length HUNK (A31 to K354 residues) expressed in bacterial expression system assessed as remaining unbound target protein level at 1000 nM by Kinomescan method relative to control
In short: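 KINOMEscan binding panel of 468 kinases/mutants. Inhibitor was tested at a single concentration of 1 μM. Binding is reported as percent of control, defined relative to a DMSO control.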

[12] = tested on: Leucine-rich repeat serine/threonine-protein kinase 2 (Homo sapiens), Q5S007 [G2019S]; experiment: Binding affinity to human partial length LRRK2 G2019S mutant (H970 to E2527 residues) expressed in mammalian expression system assessed as remaining unbound target protein level at 1000 nM by Kinomescan method relative to control; in short: as §2
[13] = molecular target: Serine/threonine-protein kinase MAK (Homo sapiens) (UniProt P20794); experiment: Binding affinity to wild-type human partial length MAK (M1 to P314 residues) expressed in bacterial expression system assessed as remaining unbound target protein level at 1000 nM by Kinomescan method relative to control
[14] = molecular target: Serine/threonine-protein kinase mTOR (Homo sapiens) (UniProt P42345); experiment: Binding affinity to wild-type human partial length MTOR (L1382 to W2549 residues) expressed in mammalian expression system assessed as remaining unbound target protein level at 1000 nM by Kinomescan method relative to control
[15] = molecular target: Myosin light chain kinase, smooth muscle (Homo sapiens) (UniProt Q15746); experiment: Binding affinity to wild-type human full length MYLK (M854 to E1845 residues) expressed in mammalian expression system assessed as remaining unbound target protein level at 1000 nM by Kinomescan method relative to control
In short: (§3)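 KINOMEscan competition binding profile across a panel of 468 kinases and mutants, with the inhibitor tested at a single concentration of 1 μM. Binding is reported as percent of control, meaning signal relative to a DMSO control.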

[16] = molecular target: Serine/threonine-protein kinase 38-like (Homo sapiens) (UniProt Q9Y2H1); experiment: Binding affinity to wild-type human partial length NDR2 (N34 to E447 residues) expressed in bacterial expression system assessed as remaining unbound target protein level at 1000 nM by Kinomescan method relative to control
[17] = tested on: Phosphatidylinositol 4,5-bisphosphate 3-kinase catalytic subunit alpha isoform (Homo sapiens), P42336 [E545A]; experiment: Binding affinity to human partial length PIK3CA E545A mutant (R108 to N1068 residues) expressed in mammalian expression system assessed as remaining unbound target protein level at 1000 nM by Kinomescan method relative to control; in short: as §2
[18] = molecular target: Serine/threonine-protein kinase 16 (Homo sapiens) (UniProt O75716); experiment: Binding affinity to wild-type human partial length STK16 (G11 to I305 residues) expressed in bacterial expression system assessed as remaining unbound target protein level at 1000 nM by Kinomescan method relative to control
[19] = molecular target: Testis-specific serine/threonine-protein kinase 3 (Homo sapiens) (UniProt Q96PN8); experiment: Binding affinity to wild-type human full length TSSK3 (M1 to T268 residues) expressed in mammalian expression system assessed as remaining unbound target protein level at 1000 nM by Kinomescan method relative to control; in short: as §3
[20] = molecular target: Tyrosine-protein kinase TXK (Homo sapiens) (UniProt P42681); experiment: Binding affinity to wild-type human partial length TXK (L238 to W527 residues) expressed in bacterial expression system assessed as remaining unbound target protein level at 1000 nM by Kinomescan method relative to control
Chain of Tyrosine-protein kinase TXK (Homo sapiens) (P42681 whole entry, the tested form may be a part): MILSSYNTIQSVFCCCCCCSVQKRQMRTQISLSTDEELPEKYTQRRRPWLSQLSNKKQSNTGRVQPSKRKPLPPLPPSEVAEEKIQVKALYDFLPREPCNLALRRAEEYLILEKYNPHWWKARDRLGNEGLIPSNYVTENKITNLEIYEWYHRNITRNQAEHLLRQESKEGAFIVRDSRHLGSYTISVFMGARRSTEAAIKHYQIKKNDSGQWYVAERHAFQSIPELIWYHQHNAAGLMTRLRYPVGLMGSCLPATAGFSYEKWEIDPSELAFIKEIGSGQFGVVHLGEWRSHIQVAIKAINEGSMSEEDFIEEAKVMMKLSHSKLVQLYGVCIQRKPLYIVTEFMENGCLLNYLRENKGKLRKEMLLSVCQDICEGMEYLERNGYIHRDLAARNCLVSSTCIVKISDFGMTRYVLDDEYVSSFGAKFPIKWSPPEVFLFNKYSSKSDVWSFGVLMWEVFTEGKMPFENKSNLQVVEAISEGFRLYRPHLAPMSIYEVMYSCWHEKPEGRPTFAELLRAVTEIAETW

Chain of Phosphatidylinositol 4,5-bisphosphate 3-kinase catalytic subunit alpha isoform (Homo sapiens), P42336 [E545A] (P42336 whole entry E545A, the tested form may be a part, canonical isoform): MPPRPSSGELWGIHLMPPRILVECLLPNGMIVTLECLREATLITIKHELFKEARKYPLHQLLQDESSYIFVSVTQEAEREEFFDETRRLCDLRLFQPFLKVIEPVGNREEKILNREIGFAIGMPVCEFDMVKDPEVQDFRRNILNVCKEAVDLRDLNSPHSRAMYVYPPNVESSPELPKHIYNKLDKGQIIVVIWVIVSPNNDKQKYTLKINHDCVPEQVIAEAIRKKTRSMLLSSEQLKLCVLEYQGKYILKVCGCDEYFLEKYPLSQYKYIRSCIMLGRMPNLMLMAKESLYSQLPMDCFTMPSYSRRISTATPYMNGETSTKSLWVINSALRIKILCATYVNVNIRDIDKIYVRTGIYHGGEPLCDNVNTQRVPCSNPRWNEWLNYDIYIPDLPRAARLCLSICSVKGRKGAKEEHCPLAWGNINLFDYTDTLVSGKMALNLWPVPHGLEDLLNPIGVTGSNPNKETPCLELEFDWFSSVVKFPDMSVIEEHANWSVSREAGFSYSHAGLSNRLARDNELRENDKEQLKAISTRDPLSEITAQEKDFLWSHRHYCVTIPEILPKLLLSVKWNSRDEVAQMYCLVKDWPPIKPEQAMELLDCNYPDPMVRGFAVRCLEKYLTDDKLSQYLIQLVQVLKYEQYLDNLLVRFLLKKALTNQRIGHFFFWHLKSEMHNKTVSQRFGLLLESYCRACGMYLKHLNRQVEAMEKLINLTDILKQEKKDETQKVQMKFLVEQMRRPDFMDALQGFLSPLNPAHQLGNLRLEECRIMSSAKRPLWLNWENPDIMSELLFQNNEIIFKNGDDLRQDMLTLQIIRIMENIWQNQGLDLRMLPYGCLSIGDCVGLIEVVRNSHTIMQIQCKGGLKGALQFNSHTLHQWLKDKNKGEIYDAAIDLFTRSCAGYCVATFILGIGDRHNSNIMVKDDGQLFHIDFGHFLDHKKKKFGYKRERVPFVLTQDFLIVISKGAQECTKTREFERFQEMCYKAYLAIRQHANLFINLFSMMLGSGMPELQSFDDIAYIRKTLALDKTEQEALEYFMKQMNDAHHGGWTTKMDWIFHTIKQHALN
Chain of Myosin light chain kinase, smooth muscle (Homo sapiens) (Q15746 whole entry, the tested form may be a part): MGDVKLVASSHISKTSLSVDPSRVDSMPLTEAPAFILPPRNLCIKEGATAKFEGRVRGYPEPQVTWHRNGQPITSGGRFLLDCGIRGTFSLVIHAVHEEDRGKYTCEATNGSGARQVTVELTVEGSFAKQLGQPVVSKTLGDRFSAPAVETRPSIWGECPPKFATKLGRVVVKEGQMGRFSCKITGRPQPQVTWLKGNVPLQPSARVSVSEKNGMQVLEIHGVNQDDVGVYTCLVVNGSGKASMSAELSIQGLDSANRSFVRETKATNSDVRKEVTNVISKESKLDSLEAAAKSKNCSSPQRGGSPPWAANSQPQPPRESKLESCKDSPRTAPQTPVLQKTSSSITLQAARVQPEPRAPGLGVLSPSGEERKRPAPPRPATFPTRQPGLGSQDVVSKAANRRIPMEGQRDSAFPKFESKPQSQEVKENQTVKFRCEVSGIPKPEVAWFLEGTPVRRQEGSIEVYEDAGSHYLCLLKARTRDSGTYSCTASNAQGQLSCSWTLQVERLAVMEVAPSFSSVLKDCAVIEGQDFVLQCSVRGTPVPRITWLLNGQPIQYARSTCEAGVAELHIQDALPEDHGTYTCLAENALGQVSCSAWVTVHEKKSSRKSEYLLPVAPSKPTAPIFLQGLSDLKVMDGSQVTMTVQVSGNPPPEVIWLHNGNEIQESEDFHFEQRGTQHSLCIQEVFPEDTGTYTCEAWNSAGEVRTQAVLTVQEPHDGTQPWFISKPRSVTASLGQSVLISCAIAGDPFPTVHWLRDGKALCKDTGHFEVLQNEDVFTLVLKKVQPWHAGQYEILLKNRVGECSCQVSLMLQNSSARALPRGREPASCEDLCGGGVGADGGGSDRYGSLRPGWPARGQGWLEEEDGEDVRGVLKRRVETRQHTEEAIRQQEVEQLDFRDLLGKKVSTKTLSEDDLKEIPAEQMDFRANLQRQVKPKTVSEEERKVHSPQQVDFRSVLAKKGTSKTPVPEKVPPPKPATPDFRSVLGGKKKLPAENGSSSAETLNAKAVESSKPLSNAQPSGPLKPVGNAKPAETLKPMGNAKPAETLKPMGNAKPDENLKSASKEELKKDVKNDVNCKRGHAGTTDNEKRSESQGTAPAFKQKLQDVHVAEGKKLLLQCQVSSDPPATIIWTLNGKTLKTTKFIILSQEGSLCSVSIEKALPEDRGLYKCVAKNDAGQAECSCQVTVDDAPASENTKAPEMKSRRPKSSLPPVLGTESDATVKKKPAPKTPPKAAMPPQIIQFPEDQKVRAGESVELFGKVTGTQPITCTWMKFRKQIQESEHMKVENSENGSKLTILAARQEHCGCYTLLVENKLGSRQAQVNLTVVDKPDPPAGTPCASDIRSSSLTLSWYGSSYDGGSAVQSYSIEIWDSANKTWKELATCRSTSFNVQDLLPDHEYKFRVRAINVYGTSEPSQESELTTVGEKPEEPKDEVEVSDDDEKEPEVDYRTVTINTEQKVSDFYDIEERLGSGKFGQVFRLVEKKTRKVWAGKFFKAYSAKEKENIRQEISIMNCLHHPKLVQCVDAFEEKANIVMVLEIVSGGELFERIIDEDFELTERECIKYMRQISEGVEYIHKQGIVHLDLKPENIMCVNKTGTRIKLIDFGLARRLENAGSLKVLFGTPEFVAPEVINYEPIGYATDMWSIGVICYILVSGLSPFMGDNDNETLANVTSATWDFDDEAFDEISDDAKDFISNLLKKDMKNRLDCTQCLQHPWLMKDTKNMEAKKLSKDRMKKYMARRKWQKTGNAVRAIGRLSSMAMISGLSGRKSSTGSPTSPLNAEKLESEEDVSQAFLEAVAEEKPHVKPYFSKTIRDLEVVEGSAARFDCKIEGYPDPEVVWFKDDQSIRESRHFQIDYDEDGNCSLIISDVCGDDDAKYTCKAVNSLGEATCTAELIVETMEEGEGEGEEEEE
Chain of Serine/threonine-protein kinase MAK (Homo sapiens) (P20794 whole entry, the tested form may be a part): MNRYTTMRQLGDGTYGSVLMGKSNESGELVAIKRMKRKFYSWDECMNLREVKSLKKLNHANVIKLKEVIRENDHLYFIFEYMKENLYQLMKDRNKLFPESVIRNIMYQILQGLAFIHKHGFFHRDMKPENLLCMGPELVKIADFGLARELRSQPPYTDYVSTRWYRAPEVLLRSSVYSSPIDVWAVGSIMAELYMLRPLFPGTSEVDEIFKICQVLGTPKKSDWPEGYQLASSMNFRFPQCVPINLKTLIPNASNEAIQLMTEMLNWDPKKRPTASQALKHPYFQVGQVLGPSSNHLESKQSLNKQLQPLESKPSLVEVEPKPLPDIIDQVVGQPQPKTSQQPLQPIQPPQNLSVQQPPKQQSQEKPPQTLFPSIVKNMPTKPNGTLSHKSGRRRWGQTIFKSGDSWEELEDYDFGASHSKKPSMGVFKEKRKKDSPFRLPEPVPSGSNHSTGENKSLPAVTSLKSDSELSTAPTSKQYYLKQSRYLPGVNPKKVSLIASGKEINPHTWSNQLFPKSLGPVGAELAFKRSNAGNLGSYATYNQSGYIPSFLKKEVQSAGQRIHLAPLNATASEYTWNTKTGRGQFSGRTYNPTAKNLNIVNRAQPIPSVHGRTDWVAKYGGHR
Chain of Macrophage colony-stimulating factor 1 receptor (Homo sapiens) (P07333 whole entry, the tested form may be a part): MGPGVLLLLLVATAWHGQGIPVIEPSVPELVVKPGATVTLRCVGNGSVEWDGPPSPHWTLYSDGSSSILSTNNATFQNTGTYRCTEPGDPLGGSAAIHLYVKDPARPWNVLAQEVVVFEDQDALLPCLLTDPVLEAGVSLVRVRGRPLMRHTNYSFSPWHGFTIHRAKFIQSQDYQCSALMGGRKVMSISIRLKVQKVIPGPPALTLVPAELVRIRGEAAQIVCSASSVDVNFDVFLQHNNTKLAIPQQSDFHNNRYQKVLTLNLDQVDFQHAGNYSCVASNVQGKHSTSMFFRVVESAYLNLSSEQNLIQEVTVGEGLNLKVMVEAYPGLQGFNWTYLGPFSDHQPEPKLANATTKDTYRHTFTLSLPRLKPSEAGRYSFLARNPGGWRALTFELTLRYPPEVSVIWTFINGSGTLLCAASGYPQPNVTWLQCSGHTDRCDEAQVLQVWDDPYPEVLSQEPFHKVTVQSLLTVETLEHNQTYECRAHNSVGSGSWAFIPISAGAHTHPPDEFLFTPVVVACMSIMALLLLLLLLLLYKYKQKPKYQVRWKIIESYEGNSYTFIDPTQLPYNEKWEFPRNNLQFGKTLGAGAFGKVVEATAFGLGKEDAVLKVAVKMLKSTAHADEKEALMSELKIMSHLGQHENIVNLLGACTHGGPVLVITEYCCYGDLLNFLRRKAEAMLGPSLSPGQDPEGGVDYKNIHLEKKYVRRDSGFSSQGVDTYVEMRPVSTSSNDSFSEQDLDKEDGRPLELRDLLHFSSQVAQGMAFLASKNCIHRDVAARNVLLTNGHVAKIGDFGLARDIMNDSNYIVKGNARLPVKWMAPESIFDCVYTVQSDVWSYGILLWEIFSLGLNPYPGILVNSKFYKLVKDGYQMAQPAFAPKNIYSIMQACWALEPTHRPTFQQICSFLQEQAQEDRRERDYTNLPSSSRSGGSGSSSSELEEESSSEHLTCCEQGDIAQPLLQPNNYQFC

Question: Which Activity (Homo sapiens) does the source give for COCCN[C@H]1CC[C@H](Nc2cc(-c3csc(NCC4(C#N)CCOCC4)n3)c(Cl)cn2)CC1 here?
Answer: Its Activity is “inactive”.

Question: And the Tmax [1]?
Answer: The Tmax was 1.2 min.

Question: What about the Activity [2] of the same compound?
Answer: Its Activity is 100%.

Question: And the Activity [3]?
Answer: The Activity was 100%.

Question: And the Activity [4]?
Answer: The Activity was 75%.

Question: And the Activity [5]?
Answer: Its Activity is 97%.

Question: And the Activity [6]?
Answer: Its Activity is 100%.

Question: And the Activity [7]?
Answer: The Activity was 87%.

Question: What about the Activity [8] of the same compound?
Answer: The Activity was 100%.

Question: What about the Activity [9] of the same compound?
Answer: Its Activity is 100%.

Question: What about the Activity [10] of the same compound?
Answer: Its Activity is 100%.

Question: And the Activity [11]?
Answer: Its Activity is 81%.

Question: And the Activity [12]?
Answer: Its Activity is 94%.

Question: What about the Activity [13] of the same compound?
Answer: Its Activity is 100%.

Question: What about the Activity [14] of the same compound?
Answer: The Activity was 90%.

Question: What about the Activity [15] of the same compound?
Answer: Its Activity is 71%.

Question: And the Activity [16]?
Answer: The Activity was 78%.

Question: And the Activity [17]?
Answer: Its Activity is 100%.

Question: What about the Activity [18] of the same compound?
Answer: The Activity was 76%.

Question: What about the Activity [19] of the same compound?
Answer: The Activity was 99%.

Question: And the Activity [20]?
Answer: Its Activity is 90%.
